Assay results from ChEMBL document CHEMBL2429797, “2,5,6-trisubstituted imidazo[2,1-b][1,3,4]thiadiazoles: search for antihyperlipidemic agents” (Eur J Med Chem, 2013).
The source made the active and inactive calls. The rule behind the calls is not given here.

Tests used:
Rattus norvegicus [1] = assay: Ratio of LDL level in serum to HDL level in serum in Triton-X-100-induced hyperlipidemia Wistar albino rat model at 250 mg/kg, po qd for 7 days; type: functional
In short: (§1)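 Triton-X-100 hyperlipidemic male Wistar rats, n = 6 per group, dosed orally for 7 days in 5% CMC. Serum lipids were measured and risk ratios calculated per NCEP (2002): total cholesterol:HDL (atherogenic index) and LDL:HDL.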

Rattus norvegicus [2] = assay: Ratio of total cholesterol level in serum to HDL level in serum in Triton-X-100-induced hyperlipidemia Wistar albino rat model at 250 mg/kg, po qd for 7 days; type: functional; in short: as §1
Rattus norvegicus [3] = assay: Antihyperlipidemic activity in Triton-X-100-induced hyperlipidemia Wistar albino rat model assessed as increase of HDL level in serum at 250 mg/kg, po qd for 7 days; type: functional
In short: (§2)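 Male Wistar albino rats (200–250 g), fasted 18 h, then given a single i.p. injection of Triton-X-100 (100 mg/kg) in saline. Starting 72 h later, dosed orally once daily for 7 days with suspension in 5% CMC; six per group. Retro-orbital blood taken under ether; serum separated at 2500 × g, 15 min, 4 °C, and lipids assayed. Mean ± SEM, n = 6.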

Rattus norvegicus [4] = assay: Antihyperlipidemic activity in Triton-X-100-induced hyperlipidemia Wistar albino rat model assessed as reduction of LDL level in serum at 250 mg/kg, po qd for 7 days; type: functional; in short: as §2
Rattus norvegicus [5] = assay: Antihyperlipidemic activity in Triton-X-100-induced hyperlipidemia Wistar albino rat model assessed as reduction of VLDL level in serum at 250 mg/kg, po qd for 7 days; type: functional; in short: as §2
Rattus norvegicus [6] = assay: Antihyperlipidemic activity in Triton-X-100-induced hyperlipidemia Wistar albino rat model assessed as reduction of triglyceride level in serum at 250 mg/kg, po qd for 7 days; type: functional; in short: as §2
Rattus norvegicus [7] = assay: Antihyperlipidemic activity in Triton-X-100-induced hyperlipidemia Wistar albino rat model assessed as reduction of total cholesterol level in serum at 250 mg/kg, po qd for 7 days; type: functional; in short: as §2
Rattus norvegicus [8] = assay: Protective activity against Triton-X-100-induced hepatotoxicity in Wistar albino rat assessed as mild cytoplasmic fatty infiltration and mild granular degeneration in liver at 250 mg/kg, po qd for 7 days; type: functional, organism-based; parameters: dose 250 mg/kg
Rattus norvegicus [9] = assay: Hepatotoxicity in Triton-X-100-induced hyperlipidemia Wistar albino rat model assessed as alkaline phosphatase level in serum at 250 mg/kg, po qd for 7 days; type: toxicity, organism-based; parameters: dose 250 mg/kg, route oral; conditions: in vivo, 168 h
In short: (§3)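 Serum from Triton-X-100 hyperlipidemic male Wistar rats, dosed orally daily for 7 days in 5% CMC. Blood taken retro-orbitally under ether. Assays: alanine transferase and aspartate transferase reported in IU, alkaline phosphatase in KA units. Normal ranges are given alongside.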

Rattus norvegicus [10] = assay: Hepatotoxicity in Triton-X-100-induced hyperlipidemia Wistar albino rat model assessed as SGOT level in serum at 250 mg/kg, po qd for 7 days; type: toxicity, organism-based; parameters: dose 250 mg/kg, route oral; conditions: in vivo, 168 h; in short: as §3
Rattus norvegicus [11] = assay: Hepatotoxicity in Triton-X-100-induced hyperlipidemia Wistar albino rat model assessed as SGPT level in serum at 250 mg/kg, po qd for 7 days; type: toxicity, organism-based; parameters: dose 250 mg/kg, route oral; conditions: in vivo, 168 h; in short: as §3
Rattus norvegicus [12] = assay: Protective activity against Triton-X-100-induced hepatotoxicity in Wistar albino rat assessed as mild cytoplasmic fatty infiltration and mild to moderate granular degeneration in liver at 250 mg/kg, po qd for 7 days; type: functional, organism-based; parameters: dose 250 mg/kg

Row | SMILES | Ratio (Rattus norvegicus [1]) | Ratio (Rattus norvegicus [2]) | Activity (Rattus norvegicus [3]) | Activity (Rattus norvegicus [4]) | Activity (Rattus norvegicus [5]) | Activity (Rattus norvegicus [6]) | Activity (Rattus norvegicus [7]) | Activity (Rattus norvegicus [8]) | Activity (Rattus norvegicus [9]) | Activity (Rattus norvegicus [10]) | Activity (Rattus norvegicus [11]) | Activity (Rattus norvegicus [12])
1 | Brc1ccc(/N=C/c2c(-c3ccccc3)nc3sc(-c4ccc5c(c4)OCO5)nn23)cc1 | 2.57 | 4.55 | 24.78 mg/dL | 63.74 mg/dL | 19.86 mg/dL | 86.89 mg/dL | 112.78 mg/dL |  |  |  |  | 
2 | Cc1cccc(/N=C/c2c(-c3ccc(Cl)cc3)nc3sc(-c4ccc5c(c4)OCO5)nn23)c1 | 2.23 | 4.04 | 28.12 mg/dL | 62.83 mg/dL | 19.93 mg/dL | 86.23 mg/dL | 113.72 mg/dL |  |  |  |  | 
3 | Cc1ccc(/N=C/c2c(-c3ccccc3)nc3sc(-c4ccc5c(c4)OCO5)nn23)cc1 | 2.84 | 4.89 | 23.34 mg/dL | 66.32 mg/dL | 22.83 mg/dL | 88.43 mg/dL | 114.36 mg/dL |  |  |  |  | 
4 | Fc1ccc(/N=C/c2c(-c3ccc(Cl)cc3)nc3sc(-c4ccc5c(c4)OCO5)nn23)cc1Cl | 1.63 | 2.97 | 33.57 mg/dL | 54.95 mg/dL | 15.43 mg/dL | 80.45 mg/dL | 99.89 mg/dL | Active | 27.3 KA | 56.5 IU | 27.8 IU | 
5 | COc1ccc(/N=C/c2c(-c3ccccc3)nc3sc(-c4ccc5c(c4)OCO5)nn23)cc1 | 2.24 | 3.95 | 28.83 mg/dL | 64.73 mg/dL | 18.46 mg/dL | 84.98 mg/dL | 113.98 mg/dL |  |  |  |  | 
6 | O=C(N/N=C/c1c(-c2ccc(Cl)cc2)nc2sc(-c3ccc4c(c3)OCO4)nn12)c1ccccc1 | 1.97 | 3.6 | 29.93 mg/dL | 59.12 mg/dL | 16.34 mg/dL | 80.67 mg/dL | 107.87 mg/dL |  |  |  |  | 
7 | Clc1ccc(-c2nc3sc(-c4ccc5c(c4)OCO5)nn3c2/C=N/c2ccc(Br)cc2)cc1 | 1.63 | 3.15 | 32.85 mg/dL | 53.82 mg/dL | 16.85 mg/dL | 83.43 mg/dL | 103.54 mg/dL |  | 26.6 KA | 58.8 IU | 29.3 IU | Active
8 | CC(C)OC(=O)C(C)(C)Oc1ccc(C(=O)c2ccc(Cl)cc2)cc1 [FENOFIBRATE] | 1.46 | 2.9 | 35.21 mg/dL | 51.68 mg/dL | 13.67 mg/dL | 71.23 mg/dL | 102.24 mg/dL |  | 28.33 KA | 49.45 IU | 26.43 IU | 
9 | COc1ccc(/N=C/c2c(-c3ccc(Cl)cc3)nc3sc(-c4ccc5c(c4)OCO5)nn23)cc1 | 1.9 | 3.44 | 31.34 mg/dL | 59.85 mg/dL | 16.86 mg/dL | 83.56 mg/dL | 107.83 mg/dL |  |  |  |  | 
10 | C(=N\c1ccccc1)/c1c(-c2ccccc2)nc2sc(-c3ccc4c(c3)OCO4)nn12 | 2.62 | 4.7 | 25.12 mg/dL | 65.85 mg/dL | 21.54 mg/dL | 89.12 mg/dL | 118.23 mg/dL |  |  |  |  | 
11 | O=C(O)c1ccc(/N=C/c2c(-c3ccc(Cl)cc3)nc3sc(-c4ccc5c(c4)OCO5)nn23)cc1 | 1.43 | 2.76 | 34.78 mg/dL | 49.94 mg/dL | 15.85 mg/dL | 76.89 mg/dL | 96.12 mg/dL | Active | 29.5 KA | 48.3 IU | 26.8 IU | 
12 | Cc1ccc(/N=C/c2c(-c3ccc(Cl)cc3)nc3sc(-c4ccc5c(c4)OCO5)nn23)cc1 | 2.36 | 3.89 | 29.12 mg/dL | 68.84 mg/dL | 18.35 mg/dL | 85.67 mg/dL | 113.28 mg/dL |  |  |  |  | 
13 | O=[N+]([O-])c1ccc(/N=C/c2c(-c3ccc(Cl)cc3)nc3sc(-c4ccc5c(c4)OCO5)nn23)cc1 | 1.84 | 3.34 | 31.54 mg/dL | 58.24 mg/dL | 18.13 mg/dL | 82.56 mg/dL | 105.56 mg/dL |  | 28.8 KA | 49.9 IU | 28.3 IU | 
14 | NS(=O)(=O)c1ccc(/N=C/c2c(-c3ccc(Cl)cc3)nc3sc(-c4ccc5c(c4)OCO5)nn23)cc1 | 1.54 | 3 | 33.78 mg/dL | 52.23 mg/dL | 14.73 mg/dL | 79.54 mg/dL | 101.56 mg/dL | Active | 29.3 KA | 51.7 IU | 28.6 IU | 
